High-throughput results deposited in PubChem by Sanford-Burnham Center for Chemical Genomics.
Apaf1 activ: human Apaf-1 activation; AID 489031; activity change, negative = activation, % at 20 µM; 0.31% of 330,000 active; O14727; Apaf-1 apoptosome caspase-3 activation, DEVD-Rh110 fluorescence; hits give low values;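 active = activity change at or below -40% at 20 µM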
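Schedule: 30 min preincubation, 50 min reaction, room temperature / System: biochemical Apaf-1 apoptosome reconstitution / Medium: 20 mM HEPES pH 7.5 with CHAPS, BSA / Evaluation: Caspase-3 cleavage activity downstream of Apaf-1 activation / Detection: Caspase-3-released Rh110 fluorescence, 540 nm emission, 480 nm excitation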
Of the large screens only hits and unclear results are named; the others gave an inactive call. Not all results are given here.

COc1cc(OC)cc(-c2sc3ccc(OC)cc3c2C#CC2(N)CCCCC2)c1	none
COc1cc(OC)c2c(-c3ccccc3)cc(=O)oc2c1C(CCN1CCCC(C)C1)c1ccc2c(c1)OCO2 (stereo unspecified)	none
O=C(c1ccc(OCCN2CCCCC2)cc1)c1c(-c2ccc(O)cc2)sc2cc(O)ccc12	none
O=C1c2c(O)ccc(O)c2C(=O)c2c(NCCNCCO)ccc(NCCNCCO)c21	none
Cc1ccc2[nH]c3c(c2c1)CN(C(=O)CN1CCN(c2cccc(C)c2C)CC1)CC3	none
CC(=O)C1=C(C)OC2(O)c3ccccc3C(=O)C12O (stereo unspecified)	none
CCOc1cc(CNc2ccc(N3CCCCC3)cc2)cc(Br)c1OCC(=O)NC(C)(C)C	none
CCOc1cc(CNc2ccc(N3CCCC3)cc2)cc(Cl)c1OC	none
C=C(C)C(=O)Nc1cccc(C2=NOC3(C2)C[C@@H](C(N)=O)N(C(=O)C2(C)CC2)C3)c1 (stereo partly specified)	Apaf1 activ -295
O=C1C2=C(c3ccccc31)[N+](=O)[C@@H]1CCCC[C@@H]1N2[O-]	none
COC(=O)CCC(=O)OC1(C)C(=O)C2=CN(C3CCCC3)C(c3ccc(OC)cc3)=CC2=C(Br)C1=O (stereo unspecified)	none
O=C(NC(C(=O)N/N=C/c1cc([N+](=O)[O-])ccc1O)c1n[nH]c(=O)c2ccccc12)c1ccccc1 (stereo unspecified)	Apaf1 activ -439
CC1=NN(c2ccc(C)c(C)c2)C(=O)C1C(c1cccc(O)c1)C1C(=O)N(c2ccc(C)c(C)c2)N=C1C (stereo unspecified)	none
COc1ccccc1OCCNC(=O)c1cccc(S(=O)(=O)N2CCN(Cc3ccccc3)CC2)c1	none
CCN(CC(=O)Nc1ccc(OC)cc1)C(=O)C1CCN(C(=O)c2ccc(Cl)cc2)CC1	none
CC1=NN(c2ccc(C)c(C)c2)C(=O)/C1=C/c1ccc2c(c1)n(C)c(=O)n2C	none
COc1ccc(OC)c2sc(N(CCCN(C)C)C(=O)c3ccc(S(=O)(=O)N4CCc5ccccc5C4)cc3)nc12	none
Cc1nc(Nc2cnc(/C=C/c3cc(C(=O)Nc4cccc(C(F)(F)F)c4)ccc3C)cn2)cc(N2CCNCC2)n1	none
Nc1ccc(O)c2ccccc12	none
Cc1cc(O)c2c(c1O)C(=O)[C@]13C(=C2O)C(=O)[C@@H]2[C@@H](O)[C@H]1[C@@H]1[C@H](O)[C@H]3C(=O)C3=C(O)c4c(O)cc(C)c(O)c4C(=O)[C@]312	none
CCO[C@@H]1OC(C(=O)N2CCN(Cc3ccc4c(c3)OCO4)CC2)=C[C@H](c2ccc(C(F)(F)F)cc2)[C@H]1CCCO	none
O=C(CCS(=O)(=O)c1ccc(Br)cc1)NCc1ccc(F)cc1	Apaf1 activ -99.1
Cc1ccc(NC2=C/C(=N\S(=O)(=O)c3cccs3)c3ccccc3C2=O)c(C)c1	none
CC(=O)Nc1ccc(S(=O)(=O)NCc2ccc3c(c2)cc(C)n3C)cc1	none
CS(=O)(=O)N(CC(=O)Nc1ccccc1C(=O)N1CCCC1)c1cccc([N+](=O)[O-])c1	Apaf1 activ -71.3
Cc1ccc(NC2=C(N3CCOCC3)C(=O)c3ccccc3C2=O)cc1	none
CCNC1=C(Cl)C(=O)c2ccccc2C1=O	none
CC(=O)c1cccc(N(CC(=O)Nc2ccccc2C(=O)N2CCCC2)S(C)(=O)=O)c1	Apaf1 activ -322.7
Cn1c(-c2sccc2OCc2ccccc2)n[nH]c1=S	Apaf1 activ -289.1
CN(Cc1ccccn1)C(=O)c1ccc2nc(Cc3cccc(Cl)c3)oc2c1	Apaf1 activ -116
CC(=O)Nc1ccc(S(=O)(=O)NC2(C(F)(F)F)NC(=O)N(c3ccc(Cl)cc3)C2=O)cc1 (stereo unspecified)	Apaf1 activ -58.0
CC1=C(CC(=O)c2ccccc2)C(=O)c2ccccc2C1=O	none
CN(CC(=O)Nc1ccc(Cl)c(C(F)(F)F)c1)C(=O)CC1Sc2ccccc2NC1=O (stereo unspecified)	none
CN(CCO)c1nc(N)c2c(N)nc3c(c2c1C#N)CC(=O)N3C1CCCC1	none
Cn1c(SCC(=O)n2c3c(c4ccccc42)CCCC3)nnc1-c1ccccc1	none
Cc1noc(C)c1S(=O)(=O)N1CCN(C(c2ccccc2)c2ccc(Cl)cc2)CC1 (stereo unspecified)	Apaf1 activ -108
O=c1cc(-c2ccc(F)cc2)[nH][nH]1	none
COc1ccc(NS(=O)(=O)c2cc(C(=O)N3CCC3)ccc2C)cc1	none
CCC(=Nc1ccc(N)cc1)C1=C(O)C(C(=O)OC)C(C)(C)CC1=O (stereo unspecified)	none
C#CCOCCOCCOCCNc1nc(N2CCN(C(=O)CCCCCCCCCCNC(=O)Cn3cc(CCCCCN)nn3)CC2)nc(N2CCN(C(=O)CCCCCCCCCCNC(=O)[C@@H](CCSC)n3cc(CCO)nn3)CC2)n1	none
Cn1nc(-c2ccc(Cl)cc2)nc2c(=O)n(C)c(=O)nc1-2	none
CCc1noc(C)c1C(=O)N1CCN(S(=O)(=O)c2c(C)cc(C)cc2C)CC1	none
Cc1cc(C)c(C#N)c(SCC(=O)Nc2nonc2N)n1	none
Cc1cc(N)c2cc(NC(=O)/C=C/c3ccccc3Cl)ccc2n1	none
Cc1cc(C)c(C2=CC(c3ccccc3)n3ncnc3N2)cc1C (stereo unspecified)	Apaf1 activ -214.9
Cc1ccc(-c2nn3c(C)nnc3c3ccccc23)cc1S(=O)(=O)NCc1ccco1	none
